Data: ChEMBL document CHEMBL3856250, “Discovery of 6-Fluoro-5-(R)-(3-(S)-(8-fluoro-1-methyl-2,4-dioxo-1,2-dihydroquinazolin-3(4H)-yl)-2-methylphenyl)-2-(S)-(2-hydroxypropan-2-yl)-2,3,4,9-tetrahydro-1H-carbazole-8-carboxamide (BMS-986142): A Reversible Inhibitor of Bruton's Tyrosine Kinase (BTK) Conformationally Constrained by Two …” (J Med Chem, 2016)

Legend:
[1] = Oral bioavailability in mouse at 3 mg/kg; format: ADME, organism-based; settings: in vivo
[2] = Cmax in cynomolgus monkey at 4 mg/kg, po; format: ADME, organism-based, Macaca fascicularis; parameters: dose 4 mg/kg, route oral; settings: in vivo
[3] = biological target: Tyrosine-protein kinase BTK (Homo sapiens, UniProt Q06187); test: Inhibition of BTK in human PBM cells assessed as suppression of FCRgammaR/immune complex-stimulated TNFalpha production; format: cell-based
Sequence of Tyrosine-protein kinase BTK (Homo sapiens, UniProt Q06187) (Q06187 whole entry): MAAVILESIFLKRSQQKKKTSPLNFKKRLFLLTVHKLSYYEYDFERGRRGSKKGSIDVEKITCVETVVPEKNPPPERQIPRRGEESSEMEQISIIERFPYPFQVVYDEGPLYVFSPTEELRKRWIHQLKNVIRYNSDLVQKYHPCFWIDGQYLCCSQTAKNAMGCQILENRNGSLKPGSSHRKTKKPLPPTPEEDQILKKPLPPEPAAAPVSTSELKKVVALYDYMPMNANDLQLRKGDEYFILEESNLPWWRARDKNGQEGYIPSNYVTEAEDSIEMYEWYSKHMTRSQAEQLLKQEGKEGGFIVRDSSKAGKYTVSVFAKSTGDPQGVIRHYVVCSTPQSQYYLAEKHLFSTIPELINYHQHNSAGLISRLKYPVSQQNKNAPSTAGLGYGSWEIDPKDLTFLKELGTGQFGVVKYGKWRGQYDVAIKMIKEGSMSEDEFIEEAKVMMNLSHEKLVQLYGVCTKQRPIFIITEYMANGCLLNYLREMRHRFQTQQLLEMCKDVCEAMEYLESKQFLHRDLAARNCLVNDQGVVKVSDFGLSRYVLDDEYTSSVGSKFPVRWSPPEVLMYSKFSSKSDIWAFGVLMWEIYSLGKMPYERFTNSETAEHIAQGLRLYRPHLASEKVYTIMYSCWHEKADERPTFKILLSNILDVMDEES

[4] = Tmax in cynomolgus monkey at 4 mg/kg, po; format: ADME, organism-based, Macaca fascicularis; settings: in vivo
[5] = MRT in dog at 1 mg/kg, iv; format: ADME, organism-based, Canis lupus familiaris; settings: in vivo
[6] = biological target: T1, Cytochrome P450 1A2 (Homo sapiens, UniProt P05177); test: Inhibition of CYP1A2 (unknown origin); format: ADME
T1 sequence (P05177 whole entry): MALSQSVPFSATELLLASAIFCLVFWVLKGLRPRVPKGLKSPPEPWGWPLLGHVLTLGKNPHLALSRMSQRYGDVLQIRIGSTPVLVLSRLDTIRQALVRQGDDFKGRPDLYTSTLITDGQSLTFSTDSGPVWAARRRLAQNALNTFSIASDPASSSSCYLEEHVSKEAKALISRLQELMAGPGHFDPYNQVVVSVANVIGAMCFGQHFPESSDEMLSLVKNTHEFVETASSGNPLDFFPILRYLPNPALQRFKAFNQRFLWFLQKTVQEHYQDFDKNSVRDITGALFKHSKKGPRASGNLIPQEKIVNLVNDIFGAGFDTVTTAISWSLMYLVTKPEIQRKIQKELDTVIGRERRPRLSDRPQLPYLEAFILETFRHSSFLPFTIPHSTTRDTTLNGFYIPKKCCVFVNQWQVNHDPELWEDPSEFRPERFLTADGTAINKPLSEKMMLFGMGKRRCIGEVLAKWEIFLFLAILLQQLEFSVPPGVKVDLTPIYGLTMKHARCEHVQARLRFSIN

[7] = biological target: T2, Cytochrome P450 2C8 (Homo sapiens, UniProt P10632); test: Inhibition of CYP2C8 (unknown origin); format: ADME
T2 sequence (P10632 whole entry): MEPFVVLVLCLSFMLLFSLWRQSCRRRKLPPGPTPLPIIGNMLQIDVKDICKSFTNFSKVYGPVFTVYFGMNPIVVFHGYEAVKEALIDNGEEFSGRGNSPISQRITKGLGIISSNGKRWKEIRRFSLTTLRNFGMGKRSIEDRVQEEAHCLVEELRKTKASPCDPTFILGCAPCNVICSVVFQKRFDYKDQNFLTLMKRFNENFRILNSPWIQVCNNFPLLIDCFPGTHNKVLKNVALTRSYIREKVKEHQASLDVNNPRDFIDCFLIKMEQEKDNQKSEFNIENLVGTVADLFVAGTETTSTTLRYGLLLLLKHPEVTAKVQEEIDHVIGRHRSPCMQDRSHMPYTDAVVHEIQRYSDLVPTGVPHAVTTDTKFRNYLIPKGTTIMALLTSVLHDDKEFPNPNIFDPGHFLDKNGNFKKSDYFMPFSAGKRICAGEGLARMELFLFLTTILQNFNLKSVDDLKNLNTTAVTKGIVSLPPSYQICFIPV

[8] = Protein binding in rat plasma; format: ADME, cell-free; settings: read-out: PPB (converted)
[9] = Oral bioavailability in cynomolgus monkey at 4 mg/kg; format: ADME, organism-based, Macaca fascicularis; settings: in vivo
[10] = biological target: Cytochrome P450 2C19 (Homo sapiens, UniProt P33261); test: Inhibition of CYP2C19 (unknown origin); format: ADME
Sequence of Cytochrome P450 2C19 (P33261 whole entry): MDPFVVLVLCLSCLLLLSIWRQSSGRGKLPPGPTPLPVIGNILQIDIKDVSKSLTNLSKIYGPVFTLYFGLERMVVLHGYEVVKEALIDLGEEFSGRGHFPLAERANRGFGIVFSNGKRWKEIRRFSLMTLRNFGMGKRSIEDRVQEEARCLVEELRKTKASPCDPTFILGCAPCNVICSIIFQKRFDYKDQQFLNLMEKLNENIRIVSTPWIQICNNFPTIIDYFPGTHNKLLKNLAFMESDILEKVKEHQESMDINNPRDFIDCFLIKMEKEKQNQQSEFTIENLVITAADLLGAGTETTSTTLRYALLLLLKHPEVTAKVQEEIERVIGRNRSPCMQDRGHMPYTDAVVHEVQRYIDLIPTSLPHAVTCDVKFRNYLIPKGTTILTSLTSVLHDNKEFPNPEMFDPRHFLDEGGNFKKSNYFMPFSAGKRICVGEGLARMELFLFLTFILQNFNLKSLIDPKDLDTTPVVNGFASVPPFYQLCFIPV

[11] = Bioavailability in mouse at 10 mg/kg; format: ADME, organism-based; settings: in vivo
[12] = Clearance in rat at 2 mg/kg, iv; format: ADME, organism-based; settings: in vivo
[13] = Mutagenicity in Salmonella typhimurium by Ames test; format: toxicity; settings: salmonella enterica subsp. enterica serovar typhimurium
[14] = AUC in rat at 5 mg/kg, po; format: ADME, organism-based; settings: in vivo
[15] = Drug uptake in rat brain relative to plasma concentration; format: ADME
[16] = MRT in mouse at 3 mg/kg, iv; format: ADME, organism-based; settings: in vivo
[17] = Half life in rat at 2 mg/kg, iv; format: ADME, organism-based; settings: in vivo
[18] = Distribution coefficient, log D of the compound at pH 7.0 by HPLC method; format: physicochemical; settings: octanol/water
[19] = biological target: T3, Tyrosine-protein kinase ITK/TSK (Homo sapiens, UniProt Q08881); test: Inhibition of ITK in human peripheral T cells assessed as suppression of TCR/anti-CD3-stimulated protein catalyzed PLCgamma1 phosphorylation; format: cell-based, T-cell
T3 sequence (Q08881 whole entry): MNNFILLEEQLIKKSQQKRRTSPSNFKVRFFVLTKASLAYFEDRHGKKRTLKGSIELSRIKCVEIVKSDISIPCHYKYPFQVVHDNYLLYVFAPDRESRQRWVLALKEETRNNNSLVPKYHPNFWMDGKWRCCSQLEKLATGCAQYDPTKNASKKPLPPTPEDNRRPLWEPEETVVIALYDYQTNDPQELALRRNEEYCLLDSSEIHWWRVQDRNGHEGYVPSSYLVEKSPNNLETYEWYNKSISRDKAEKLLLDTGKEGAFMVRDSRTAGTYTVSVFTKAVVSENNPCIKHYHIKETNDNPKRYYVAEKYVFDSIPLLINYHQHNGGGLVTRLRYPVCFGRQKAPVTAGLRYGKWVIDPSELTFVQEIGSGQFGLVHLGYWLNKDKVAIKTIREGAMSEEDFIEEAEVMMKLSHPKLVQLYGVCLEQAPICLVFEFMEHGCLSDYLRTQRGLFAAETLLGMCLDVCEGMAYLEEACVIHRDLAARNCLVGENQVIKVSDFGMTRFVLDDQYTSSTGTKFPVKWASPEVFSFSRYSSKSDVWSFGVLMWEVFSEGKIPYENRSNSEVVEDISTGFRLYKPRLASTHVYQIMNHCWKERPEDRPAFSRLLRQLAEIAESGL

[20] = Protein binding in mouse plasma; format: ADME, cell-free; settings: read-out: PPB (converted)
[21] = Clearance in cynomolgus monkey at 2 mg/kg, iv; format: ADME, organism-based, Macaca fascicularis; settings: in vivo
[22] = biological target: Cytochrome P450 2C9 (Homo sapiens, UniProt P11712); test: Inhibition of CYP2C9 (unknown origin); format: ADME
Sequence of Cytochrome P450 2C9 (P11712 whole entry): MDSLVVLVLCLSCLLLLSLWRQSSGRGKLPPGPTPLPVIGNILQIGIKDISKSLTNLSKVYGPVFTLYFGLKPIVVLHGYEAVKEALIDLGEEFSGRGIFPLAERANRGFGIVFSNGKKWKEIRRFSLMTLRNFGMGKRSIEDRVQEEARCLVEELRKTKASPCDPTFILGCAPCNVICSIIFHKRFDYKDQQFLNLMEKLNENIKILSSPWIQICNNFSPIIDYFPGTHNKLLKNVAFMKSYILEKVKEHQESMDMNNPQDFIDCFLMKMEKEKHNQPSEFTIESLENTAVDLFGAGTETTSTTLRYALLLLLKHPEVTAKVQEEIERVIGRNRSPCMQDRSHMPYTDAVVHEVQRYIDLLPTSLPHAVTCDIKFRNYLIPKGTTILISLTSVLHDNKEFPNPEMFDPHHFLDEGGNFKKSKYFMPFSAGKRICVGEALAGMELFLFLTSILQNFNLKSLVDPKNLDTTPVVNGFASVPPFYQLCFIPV

[23] = Tmax in mouse at 6 mg/kg, po; format: ADME, organism-based; settings: in vivo
[24] = AUC in dog at 2 mg/kg, po; format: ADME, organism-based, Canis lupus familiaris; settings: in vivo
[25] = Volume of distribution at steady state in mouse at 3 mg/kg, iv; format: ADME, organism-based; settings: in vivo, read-out: Vdss
[26] = biological target: Tyrosine-protein kinase BTK (Mus musculus, UniProt P35991); test: Inhibition of BTK in mouse whole blood assessed as suppression of BCR/anti-IgM/IgG-stimulated CD69 surface expression after 18 hrs with agitation by FITC-staining based FACS analysis; format: tissue-based
Sequence of Tyrosine-protein kinase BTK (Mus musculus, UniProt P35991) (P35991 whole entry): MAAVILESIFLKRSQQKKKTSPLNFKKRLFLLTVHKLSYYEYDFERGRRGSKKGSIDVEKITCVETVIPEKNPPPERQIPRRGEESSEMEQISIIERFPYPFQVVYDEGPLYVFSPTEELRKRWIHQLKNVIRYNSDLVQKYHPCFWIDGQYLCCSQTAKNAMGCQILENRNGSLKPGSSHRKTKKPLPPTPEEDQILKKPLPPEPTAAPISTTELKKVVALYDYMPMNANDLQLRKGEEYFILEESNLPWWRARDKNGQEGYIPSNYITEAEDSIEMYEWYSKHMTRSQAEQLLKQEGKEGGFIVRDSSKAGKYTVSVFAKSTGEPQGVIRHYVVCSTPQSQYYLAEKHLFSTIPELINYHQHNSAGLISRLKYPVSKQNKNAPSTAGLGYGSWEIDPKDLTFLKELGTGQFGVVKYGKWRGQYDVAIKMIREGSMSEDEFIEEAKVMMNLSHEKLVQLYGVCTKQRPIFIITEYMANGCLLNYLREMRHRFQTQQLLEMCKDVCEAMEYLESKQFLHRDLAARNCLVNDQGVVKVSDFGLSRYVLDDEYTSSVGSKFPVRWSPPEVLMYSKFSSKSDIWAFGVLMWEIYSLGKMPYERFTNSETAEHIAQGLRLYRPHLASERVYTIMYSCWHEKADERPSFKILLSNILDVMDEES
Summary of the method: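 Mouse whole blood was incubated with compound and stimulated with F(ab′)2 goat anti-mouse IgG+IgM (100 μg/mL) in the same way as the human assay (18 h, 37 °C, agitation). B cells were gated by APC anti-CD19, and CD69 was quantified as FITC MFI by FACS.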

[27] = Cmax in mouse at 6 mg/kg, po; format: ADME, organism-based; parameters: dose 6 mg/kg, route oral; settings: in vivo
[28] = biological target: Proto-oncogene tyrosine-protein kinase Src (Homo sapiens, UniProt P12931); test: Inhibition of SRC (unknown origin)
Sequence of Proto-oncogene tyrosine-protein kinase Src (P12931 2-536 limits assumed): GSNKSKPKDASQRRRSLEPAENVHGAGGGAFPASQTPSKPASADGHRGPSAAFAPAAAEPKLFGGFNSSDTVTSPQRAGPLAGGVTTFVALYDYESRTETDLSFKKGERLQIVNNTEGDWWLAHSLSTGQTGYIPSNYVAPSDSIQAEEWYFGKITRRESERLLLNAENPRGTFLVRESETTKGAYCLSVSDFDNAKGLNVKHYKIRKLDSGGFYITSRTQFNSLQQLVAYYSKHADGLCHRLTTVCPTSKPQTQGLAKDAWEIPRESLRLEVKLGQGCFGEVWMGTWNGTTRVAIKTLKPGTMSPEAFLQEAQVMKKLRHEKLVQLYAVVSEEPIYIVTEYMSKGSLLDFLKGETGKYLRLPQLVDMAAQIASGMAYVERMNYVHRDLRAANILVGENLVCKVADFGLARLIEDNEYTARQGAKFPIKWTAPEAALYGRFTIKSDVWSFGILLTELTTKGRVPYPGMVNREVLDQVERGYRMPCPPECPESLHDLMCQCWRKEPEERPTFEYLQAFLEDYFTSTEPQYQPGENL

[29] = Half life in mouse at 3 mg/kg, iv; format: ADME, organism-based; settings: in vivo
[30] = Cmax in rat at 5 mg/kg, po; format: ADME, organism-based; parameters: dose 5 mg/kg, route oral; settings: in vivo

Cc1c(-c2c(F)cc(C(N)=O)c3[nH]c4c(c23)CC[C@H](C(C)(C)O)C4)cccc1-n1c(=O)c2cccc(F)c2n(C)c1=O (atropisomer R) [BMS-986142]
bioavailability [1]: 93% | Cmax [2]: 850 nM | IC50 [3]: 3 nM | Tmax [4]: 3.7 h | MRT [5]: 18 h | IC50 [6]: > 40000 nM | IC50 [7]: 2600 nM | fraction unbound [8]: 0.017 | bioavailability [9]: 33% | IC50 [10]: 32200 nM | bioavailability [11]: < 4% | clearance [12]: 4.2 mL/min/kg | Activity [13]: Non-Toxic | AUC [14]: 23 µM·h | Drug uptake [15]: < 5% | MRT [16]: 4.8 h | half-life [17]: 3.6 h | logD [18]: 4.06 | IC50 [19]: 410 nM | fraction unbound [20]: 0.015 | clearance [21]: 10 mL/min/kg | IC50 [22]: 17100 nM | Tmax [23]: 1 h | AUC [24]: 16 µM·h | Vd [25]: 1.2 L/kg | IC50 [26]: 140 nM | Cmax [27]: 4900 nM | IC50 [28]: 1100 nM | half-life [29]: 3.4 h | Cmax [30]: 2300 nM
